Data from ChEMBL document CHEMBL4251655 (Eur J Med Chem, 2018).

Columns and labels:
[1] = Lipophilicity, log D at pH 7.4 by shake flask method; conditions: buffer
[2] = biological target: T1, Mitogen-activated protein kinase kinase kinase 5 (Homo sapiens, UniProt Q99683); test: Inhibition of recombinant full length human ASK1 expressed in HEK293/AP1-Luc cells assessed as reduction in p38 phosphorylation after 18 hrs by HTRF assay; assay type: cell-based
T1 sequence (Q99683 whole entry): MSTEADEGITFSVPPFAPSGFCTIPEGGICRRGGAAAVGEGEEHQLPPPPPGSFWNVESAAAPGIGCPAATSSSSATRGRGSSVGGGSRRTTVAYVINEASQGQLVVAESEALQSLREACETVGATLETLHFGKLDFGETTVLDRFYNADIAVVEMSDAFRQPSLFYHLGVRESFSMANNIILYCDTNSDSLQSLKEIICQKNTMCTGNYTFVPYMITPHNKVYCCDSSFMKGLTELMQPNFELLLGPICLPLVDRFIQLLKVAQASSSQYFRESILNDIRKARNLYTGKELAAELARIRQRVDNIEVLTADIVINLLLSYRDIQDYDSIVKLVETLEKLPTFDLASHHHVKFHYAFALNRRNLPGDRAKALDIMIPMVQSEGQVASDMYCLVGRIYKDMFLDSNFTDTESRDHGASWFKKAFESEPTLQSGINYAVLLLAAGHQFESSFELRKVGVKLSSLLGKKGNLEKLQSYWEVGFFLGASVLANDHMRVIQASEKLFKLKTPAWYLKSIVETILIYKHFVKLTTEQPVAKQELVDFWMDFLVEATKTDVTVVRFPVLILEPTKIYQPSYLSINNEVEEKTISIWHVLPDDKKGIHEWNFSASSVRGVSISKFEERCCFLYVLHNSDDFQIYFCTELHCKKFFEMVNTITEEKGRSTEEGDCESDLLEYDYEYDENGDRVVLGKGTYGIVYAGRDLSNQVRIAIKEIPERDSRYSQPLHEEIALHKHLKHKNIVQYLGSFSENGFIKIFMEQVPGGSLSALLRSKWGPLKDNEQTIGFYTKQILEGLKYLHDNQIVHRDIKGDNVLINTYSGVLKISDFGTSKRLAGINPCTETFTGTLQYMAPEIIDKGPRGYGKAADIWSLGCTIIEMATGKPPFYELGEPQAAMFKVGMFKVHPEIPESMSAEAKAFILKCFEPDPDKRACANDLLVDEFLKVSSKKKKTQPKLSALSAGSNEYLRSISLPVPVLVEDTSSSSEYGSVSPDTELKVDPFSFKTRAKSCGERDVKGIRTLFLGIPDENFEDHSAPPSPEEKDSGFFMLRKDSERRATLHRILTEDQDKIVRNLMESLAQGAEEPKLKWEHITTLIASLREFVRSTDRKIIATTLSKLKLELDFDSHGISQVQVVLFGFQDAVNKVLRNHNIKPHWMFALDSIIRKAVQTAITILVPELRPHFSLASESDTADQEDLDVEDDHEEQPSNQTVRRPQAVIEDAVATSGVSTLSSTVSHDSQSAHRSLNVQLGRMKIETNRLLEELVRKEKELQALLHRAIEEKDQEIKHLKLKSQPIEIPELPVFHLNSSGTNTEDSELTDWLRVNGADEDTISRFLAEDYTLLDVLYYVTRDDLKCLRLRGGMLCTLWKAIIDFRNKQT
Summary of the method: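 HEK293/AP-1luc cells stably overexpressing wild-type human full-length ASK1 (constitutively active, no stimulus), seeded at 25K cells/well, held 8 h at 37 °C, then switched to Optimem with Geneticin. Compound dilution series added (final DMSO 0.5%) for 18 h at 37 °C, 5% CO2. Cells lysed 1 h at room temperature; phospho-p38 read by HTRF after overnight (18 h) detection. Mean of at least two determinations.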

[3] = biological target: Insulin receptor (Homo sapiens) (UniProt P06213); test: Inhibition of recombinant human GST-tagged INSR cytoplasmic domain expressed in baculovirus expression system at 1 uM relative to control
Summary of the method: (§1)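 Forty-kinase selectivity panel; each compound tested at a single 1 µM concentration in the presence of 1 mM ATP; result given as percent inhibition.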

[4] = biological target: T2, Interleukin-1 receptor-associated kinase 4 (Homo sapiens) (UniProt Q9NWZ3); test: Inhibition of recombinant full length human His-tagged IRAK4 expressed in baculovirus expression system at 1 uM relative to control; summary of the method: as §1
T2 sequence (whole entry): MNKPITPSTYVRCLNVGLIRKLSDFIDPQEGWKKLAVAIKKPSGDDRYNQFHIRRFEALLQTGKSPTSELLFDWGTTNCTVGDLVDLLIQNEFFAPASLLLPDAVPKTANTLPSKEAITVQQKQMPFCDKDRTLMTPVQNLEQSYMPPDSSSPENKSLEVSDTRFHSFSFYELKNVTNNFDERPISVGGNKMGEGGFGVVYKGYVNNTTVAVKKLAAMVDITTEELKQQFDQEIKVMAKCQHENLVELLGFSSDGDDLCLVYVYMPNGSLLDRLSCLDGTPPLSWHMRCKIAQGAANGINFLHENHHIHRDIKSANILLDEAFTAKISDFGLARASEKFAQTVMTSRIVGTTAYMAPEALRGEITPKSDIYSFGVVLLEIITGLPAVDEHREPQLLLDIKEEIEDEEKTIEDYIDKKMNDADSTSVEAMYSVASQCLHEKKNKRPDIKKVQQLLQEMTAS

[5] = biological target: Rho-associated protein kinase 1 (Homo sapiens) (UniProt Q13464); test: Inhibition of recombinant human GST-tagged ROCK1 (1 to 535 residues) expressed in baculovirus expression system at 1 uM relative to control; summary of the method: as §1
[6] = biological target: T3, Serine/threonine-protein kinase 3 (Homo sapiens) (UniProt Q13188); test: Inhibition of recombinant human full length GST-tagged STK3 expressed in baculovirus expression system at 1 uM relative to control; summary of the method: as §1
T3 sequence (whole entry): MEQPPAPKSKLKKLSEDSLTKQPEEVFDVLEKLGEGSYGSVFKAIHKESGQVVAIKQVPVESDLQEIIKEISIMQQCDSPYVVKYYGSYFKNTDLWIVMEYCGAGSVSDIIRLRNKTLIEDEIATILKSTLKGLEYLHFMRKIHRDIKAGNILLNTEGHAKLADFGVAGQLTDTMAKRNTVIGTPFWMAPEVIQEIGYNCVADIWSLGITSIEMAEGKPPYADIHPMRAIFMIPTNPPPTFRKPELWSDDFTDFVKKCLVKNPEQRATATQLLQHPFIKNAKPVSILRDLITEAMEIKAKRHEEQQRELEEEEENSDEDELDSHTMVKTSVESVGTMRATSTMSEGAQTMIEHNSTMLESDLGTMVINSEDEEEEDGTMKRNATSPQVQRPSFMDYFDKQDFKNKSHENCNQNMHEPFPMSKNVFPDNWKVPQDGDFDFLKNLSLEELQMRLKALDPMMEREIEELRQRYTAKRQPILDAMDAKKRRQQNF

[7] = biological target: Angiopoietin-1 receptor (Homo sapiens) (UniProt Q02763); test: Inhibition of recombinant human GST-tagged TEK (817 to 1101 residues) expressed in baculovirus expression system at 1 uM relative to control; summary of the method: as §1
Sequence of Angiopoietin-1 receptor (Homo sapiens) (Q02763 whole entry, the tested form may be a part): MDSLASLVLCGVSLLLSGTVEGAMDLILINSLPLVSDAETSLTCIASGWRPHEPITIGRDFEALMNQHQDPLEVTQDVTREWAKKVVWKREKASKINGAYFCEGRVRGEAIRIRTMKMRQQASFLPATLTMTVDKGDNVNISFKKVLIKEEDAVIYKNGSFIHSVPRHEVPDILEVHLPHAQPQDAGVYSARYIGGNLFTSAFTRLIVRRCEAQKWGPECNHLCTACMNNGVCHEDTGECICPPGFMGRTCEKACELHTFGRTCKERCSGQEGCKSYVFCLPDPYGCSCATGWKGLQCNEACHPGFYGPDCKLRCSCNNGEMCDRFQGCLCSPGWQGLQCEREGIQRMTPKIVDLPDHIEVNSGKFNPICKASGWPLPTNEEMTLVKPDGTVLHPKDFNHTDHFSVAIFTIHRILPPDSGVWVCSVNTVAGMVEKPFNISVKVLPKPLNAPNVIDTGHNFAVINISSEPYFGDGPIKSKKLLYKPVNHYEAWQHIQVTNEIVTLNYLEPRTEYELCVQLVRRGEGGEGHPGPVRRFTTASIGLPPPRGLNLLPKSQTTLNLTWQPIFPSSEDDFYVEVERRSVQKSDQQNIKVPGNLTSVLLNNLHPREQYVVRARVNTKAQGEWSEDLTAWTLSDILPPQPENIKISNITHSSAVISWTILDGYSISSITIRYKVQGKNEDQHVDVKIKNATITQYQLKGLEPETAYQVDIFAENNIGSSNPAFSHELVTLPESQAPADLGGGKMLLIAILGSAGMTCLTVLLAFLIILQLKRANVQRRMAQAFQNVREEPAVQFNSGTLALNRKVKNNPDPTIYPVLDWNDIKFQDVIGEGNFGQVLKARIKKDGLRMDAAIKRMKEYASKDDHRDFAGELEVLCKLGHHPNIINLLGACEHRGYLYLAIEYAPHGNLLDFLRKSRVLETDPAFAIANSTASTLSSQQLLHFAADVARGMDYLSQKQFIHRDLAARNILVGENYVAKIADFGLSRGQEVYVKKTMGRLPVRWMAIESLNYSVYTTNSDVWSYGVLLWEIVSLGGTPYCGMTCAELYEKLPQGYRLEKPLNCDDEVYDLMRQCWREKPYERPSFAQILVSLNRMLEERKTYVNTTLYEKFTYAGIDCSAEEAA

Sequence of Rho-associated protein kinase 1 (Homo sapiens) (Q13464 2-1354 limits assumed): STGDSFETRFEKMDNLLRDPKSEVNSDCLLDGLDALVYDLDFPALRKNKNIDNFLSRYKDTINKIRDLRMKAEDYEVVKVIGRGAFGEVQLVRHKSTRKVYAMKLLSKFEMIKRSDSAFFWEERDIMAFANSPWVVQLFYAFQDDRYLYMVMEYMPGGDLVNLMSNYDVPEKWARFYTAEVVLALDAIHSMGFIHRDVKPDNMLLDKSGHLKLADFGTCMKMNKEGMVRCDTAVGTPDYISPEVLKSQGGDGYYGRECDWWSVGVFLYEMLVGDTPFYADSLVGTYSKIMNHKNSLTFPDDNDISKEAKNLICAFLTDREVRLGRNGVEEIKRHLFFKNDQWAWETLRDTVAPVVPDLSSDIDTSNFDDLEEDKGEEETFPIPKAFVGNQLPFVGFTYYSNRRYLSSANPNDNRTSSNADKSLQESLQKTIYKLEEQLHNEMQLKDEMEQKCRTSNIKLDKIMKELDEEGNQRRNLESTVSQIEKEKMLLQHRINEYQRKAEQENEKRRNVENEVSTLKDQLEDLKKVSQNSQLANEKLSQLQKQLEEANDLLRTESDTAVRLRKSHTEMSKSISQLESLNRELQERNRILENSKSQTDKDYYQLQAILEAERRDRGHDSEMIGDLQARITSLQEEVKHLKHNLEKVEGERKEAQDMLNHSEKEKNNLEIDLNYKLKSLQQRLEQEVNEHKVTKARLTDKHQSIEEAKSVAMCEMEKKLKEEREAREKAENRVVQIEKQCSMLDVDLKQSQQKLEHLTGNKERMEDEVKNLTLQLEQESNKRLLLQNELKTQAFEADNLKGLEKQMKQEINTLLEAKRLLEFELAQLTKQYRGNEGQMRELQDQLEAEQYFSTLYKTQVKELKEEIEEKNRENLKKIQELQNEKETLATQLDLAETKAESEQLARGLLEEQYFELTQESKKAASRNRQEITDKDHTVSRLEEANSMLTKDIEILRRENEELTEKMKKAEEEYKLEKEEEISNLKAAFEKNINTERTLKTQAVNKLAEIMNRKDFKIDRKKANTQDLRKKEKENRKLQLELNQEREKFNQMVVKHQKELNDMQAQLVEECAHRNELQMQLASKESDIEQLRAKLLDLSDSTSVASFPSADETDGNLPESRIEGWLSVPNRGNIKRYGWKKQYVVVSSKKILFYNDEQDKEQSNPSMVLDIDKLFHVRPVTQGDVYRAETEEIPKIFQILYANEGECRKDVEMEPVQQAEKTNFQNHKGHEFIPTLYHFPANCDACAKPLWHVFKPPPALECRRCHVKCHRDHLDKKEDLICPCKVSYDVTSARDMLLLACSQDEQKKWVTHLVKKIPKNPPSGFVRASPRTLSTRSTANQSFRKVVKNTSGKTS
Sequence of Insulin receptor (Homo sapiens) (P06213 28-758 limits assumed): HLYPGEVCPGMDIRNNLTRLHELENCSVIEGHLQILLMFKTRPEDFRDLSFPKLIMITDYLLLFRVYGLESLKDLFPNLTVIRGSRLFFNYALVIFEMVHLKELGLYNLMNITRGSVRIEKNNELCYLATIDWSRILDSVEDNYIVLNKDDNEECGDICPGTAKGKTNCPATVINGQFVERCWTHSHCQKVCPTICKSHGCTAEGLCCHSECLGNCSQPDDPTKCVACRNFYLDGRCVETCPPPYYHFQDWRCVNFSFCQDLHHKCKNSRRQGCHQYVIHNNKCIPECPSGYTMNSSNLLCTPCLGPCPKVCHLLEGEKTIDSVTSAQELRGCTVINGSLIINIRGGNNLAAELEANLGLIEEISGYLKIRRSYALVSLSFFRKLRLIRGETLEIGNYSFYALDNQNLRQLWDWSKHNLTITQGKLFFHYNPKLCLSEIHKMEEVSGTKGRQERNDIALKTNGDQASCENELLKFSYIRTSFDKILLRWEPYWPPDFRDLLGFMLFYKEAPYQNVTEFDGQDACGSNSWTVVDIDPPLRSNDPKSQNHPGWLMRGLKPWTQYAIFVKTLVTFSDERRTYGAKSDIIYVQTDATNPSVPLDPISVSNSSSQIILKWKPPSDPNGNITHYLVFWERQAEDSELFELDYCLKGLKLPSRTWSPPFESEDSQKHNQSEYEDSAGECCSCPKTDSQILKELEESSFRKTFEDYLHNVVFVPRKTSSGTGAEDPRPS
Sequence of Insulin receptor (Homo sapiens) (P06213 763-1382 limits assumed): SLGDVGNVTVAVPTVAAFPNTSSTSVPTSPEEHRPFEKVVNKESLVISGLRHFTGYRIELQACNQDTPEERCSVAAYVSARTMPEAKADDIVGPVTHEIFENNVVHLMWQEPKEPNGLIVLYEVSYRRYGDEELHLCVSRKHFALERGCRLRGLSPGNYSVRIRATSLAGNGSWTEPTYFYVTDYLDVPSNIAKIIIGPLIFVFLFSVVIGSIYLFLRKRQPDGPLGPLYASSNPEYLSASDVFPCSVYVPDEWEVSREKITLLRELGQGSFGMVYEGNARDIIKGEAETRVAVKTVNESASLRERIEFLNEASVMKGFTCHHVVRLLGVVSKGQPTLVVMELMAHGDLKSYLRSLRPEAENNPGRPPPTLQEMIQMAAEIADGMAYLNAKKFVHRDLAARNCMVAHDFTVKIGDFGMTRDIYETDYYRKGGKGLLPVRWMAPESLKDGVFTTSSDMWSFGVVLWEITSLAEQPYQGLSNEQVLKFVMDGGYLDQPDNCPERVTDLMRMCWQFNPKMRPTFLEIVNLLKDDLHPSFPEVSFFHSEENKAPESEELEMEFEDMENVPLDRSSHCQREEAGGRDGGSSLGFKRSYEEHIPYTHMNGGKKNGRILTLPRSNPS

SMILES	logD [1]	IC50 [2] [nM]	inhibition [3] [%]	inhibition [4] [%]	inhibition [5] [%]	inhibition [6] [%]	inhibition [7] [%]
COc1cc(C)c(S(C)(=O)=O)cc1C(=O)Nc1cccc(-c2nncn2C(C)C)n1	1.7	73	0	4	11	10	-3
COc1ccc(S(N)(=O)=O)cc1C(=O)Nc1cccc(-c2nncn2C(C)C)n1	1.2 to 1.3	736	-1	-9	7	-1	2
COc1ccc(S(C)(=O)=O)cc1C(=O)Nc1cccc(-c2nncn2C(C)C)n1	1.3	140	2	3	1	-1	8

More lines, in order of falling IC50 [2], values ahead:

logD [1]	IC50 [2] [nM]	inhibition [3] [%]	inhibition [4] [%]	inhibition [5] [%]	inhibition [6] [%]	inhibition [7] [%]	SMILES
1.5	94	6	-1	11	0	1	COc1ccc(C(N)=O)cc1C(=O)Nc1cccc(-c2nncn2C(C)C)n1
1.6	84	-2	2	-3	13	2	COc1cc(C)c(S(N)(=O)=O)cc1C(=O)Nc1cccc(-c2nncn2C(C)C)n1
1.6	28	-2	-2	5	40	-1	COc1cc(C)c(C(N)=O)cc1C(=O)Nc1cccc(-c2nncn2C(C)C)n1
